These results are taken from ChEMBL document CHEMBL4831539, “Withanolide-Type Steroids from Physalis nicandroides Inhibit HIV Transcription” (J Nat Prod, 2021).

pIC50: −log10 of the molar value. A value given as a limit tells only on which side of the number the result lay.

A short description of data set [1]: Selectivity index, ratio of CC50 for human MT2 cells to IC50 for Anti-HIV activity against HIV. The data set is classed as toxicity. Particulars: read-out: Selectivity Index. The gist of the method:
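SI = CC50/IC50. […] CC50 came from mock-infected MT-2 cells under the same conditions, read by CellTiter Glo. Both are means of at least three independent experiments, fitted by nonlinear regression.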

The nature of data set [2]: Selectivity index, ratio of CC50 for human MT2 cells to IC50 for antiviral activity against VSV envelope pseudotyped HIV infected in MT2 cells by viral entry evaluation assay. The data set is classed as toxicity, cell-based. Particulars: read-out: Selectivity Index.
Data set [3] in a line: Selectivity index, ratio of CC50 for human MT2 cells to IC50 for antiviral activity against HIV1 pNL4.3-Luc infected in MT2 cells by transfection assay. The data set is classed as toxicity, cell-based. Particulars: read-out: Selectivity Index.
Data set [4] can be described thus: Antiviral activity against HIV1 pNL4.3-Luc infected in MT2 cells assessed as luciferase activity measured after 48 hrs by transfection assay. The data set is classed as functional, cell-based. Particulars: Human immunodeficiency virus 1, MT2, 48 h. The gist of the method: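 MT-2 cells were electroporated at 260 V, maximum resistance, with an HIV-1 whole-genome luciferase plasmid (pNL4.3-Luc). They were then treated with base-2 serial dilutions from 0.7 to 100 μM in complete RPMI at 37 °C for 48 h. PMA served as the transactivation reference. Cells were lysed and luciferase RLUs read. IC50 came from nonlinear dose–response regression.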

In data set [5] the test system is Human immunodeficiency virus. The experiment in a line: Antiviral activity against VSV envelope pseudotyped HIV infected in MT2 cells assessed as luminescence measured after 48 hrs by viral entry evaluation assay. The data set is classed as functional, organism-based. Particulars: Human immunodeficiency virus 1, MT2, 48 h. The gist of the method:
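VSV-G pseudotyped HIV came from 293T cotransfection (calcium phosphate) of envelope-deleted pNL4.3-Luc-RE plus pcDNA3-VSV. MT-2 cells were infected at 100 000 RLUs or 20 ng p24 per well, with base-2 dilutions up to 100 μM, for 48 h at 37 °C, 5% CO2. NL4.3-Ren infections ran in parallel, with an enfuvirtide reference. Luciferase RLUs were read and IC50 obtained by nonlinear regression.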

As to `CC(=O)O[C@H]1C=C([C@H](C)[C@H]2CC(C)=C(C)C(=O)O2)[C@@]2(C)CC[C@H]3[C@@H](C[C@H]4O[C@]45CC=CC(=O)[C@]35C)[C@@]12O`, the selectivity ratio in data set [1] is 10.6; in data set [2] it was 2.66.
Consider `C[C@H](Cn1cnc2c(N)ncnc21)OCP(=O)(O)O` [TENOFOVIR ANHYDROUS], for which, in data set [1], the selectivity ratio was 333.
Consider `C=C1C(=O)O[C@@H]([C@@H](C)[C@]2(O)C[C@H](OC(C)=O)[C@]3(O)[C@@H]4C[C@H]5O[C@]56CC=CC(=O)[C@]6(C)[C@H]4CC[C@@]32C)C[C@@]1(C)O`, for which, in data set [1], the selectivity ratio is over 8.
Take `CC(=O)O[C@H]1C=C([C@H](C)[C@H]2CC(C)=C(C)C(=O)O2)[C@@]2(C)CC[C@H]3[C@@H](C[C@@H](O)[C@]45C=C[C@H](OO4)C(=O)[C@]35C)[C@@]12O`: the selectivity ratio in data set [3] was 1.02; in data set [2] it was 1.64. Besides, the pIC50 in data set [4] was 5.71; in data set [5], 5.49.
Take enfuvirtide: the values for the pIC50 in data set [4] and in data set [5] were 8.00 and under 6.00, respectively. In data set [2], the selectivity ratio was determined as 66.7.
For `C=C1C(=O)O[C@@H]([C@@H](C)[C@]2(O)C[C@H](OC(C)=O)[C@]3(O)[C@@H]4C[C@H]5O[C@]56CC=CC(=O)[C@]6(C)[C@H]4CC[C@@]32C)C[C@]1(C)O`, the selectivity ratio in data set [1] is over 5.3.
